Each structure is given as a SMILES string. This is one part of the list. A number with no mark means an inactive call. Activity calls are given as the source filed them.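 The calls were made as follows: active = primary screen active, with duplicate mean exceeding buffer control mean plus 3 SD of buffer wells (cut at about 28% in these data); inactive = the rest.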

Chain of Potassium voltage-gated channel subfamily KQT member 1 (Homo sapiens) (P51787 whole entry, looked up): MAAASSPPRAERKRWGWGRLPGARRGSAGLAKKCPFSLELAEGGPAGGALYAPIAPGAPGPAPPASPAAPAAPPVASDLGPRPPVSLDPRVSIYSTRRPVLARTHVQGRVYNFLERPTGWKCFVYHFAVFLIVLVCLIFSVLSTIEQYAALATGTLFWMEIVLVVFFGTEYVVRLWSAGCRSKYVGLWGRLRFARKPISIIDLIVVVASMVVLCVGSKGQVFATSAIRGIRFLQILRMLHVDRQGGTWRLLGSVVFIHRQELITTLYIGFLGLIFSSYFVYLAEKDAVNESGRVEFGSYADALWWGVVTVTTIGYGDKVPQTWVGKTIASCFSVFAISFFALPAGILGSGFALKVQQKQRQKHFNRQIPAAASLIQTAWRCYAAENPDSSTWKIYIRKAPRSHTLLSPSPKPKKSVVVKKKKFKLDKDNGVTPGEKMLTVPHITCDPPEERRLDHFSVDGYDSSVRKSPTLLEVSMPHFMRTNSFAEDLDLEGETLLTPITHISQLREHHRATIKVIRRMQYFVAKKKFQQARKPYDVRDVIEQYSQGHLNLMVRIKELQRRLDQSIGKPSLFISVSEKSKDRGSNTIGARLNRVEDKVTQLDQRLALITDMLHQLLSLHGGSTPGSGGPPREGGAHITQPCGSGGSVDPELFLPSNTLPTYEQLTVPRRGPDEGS

This assay concerns the target Potassium voltage-gated channel subfamily KQT member 1 (Homo sapiens) (UniProt P51787). As to the kind of experiment: blockers of human KCNQ1 channel – cell-based, Tl flux, duplicate, confirmation (AID 588353).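 Also: 0% = buffer control ratio and 100% = XE991 inhibitor control ratio.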 The note with it: KCNQ1 cell line, FluxOR thallium flux fluorescence, at 10 µM, hits give high values. The procedure, abridged: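 Material: KCNQ1 CHO cells; also added: Thallium-potassium depolarizing stimulus buffer; timing: dye loading 90 min, compound 20 min, both room temperature; signal: FluxOR thallium flux fluorescence, 10 s baseline plus 110 s; evaluation: percent inhibition relative to buffer and XE991; benchmarks: buffer and XE991; repeats: duplicates, mean used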
Usually inhibition stands for the relative decrease from the control value, in per cent. Turning to `O=C(Nc1ccc(Cl)cc1)Nc1ccc(Oc2cccnc2)nc1`, the inhibition was 56% (active). In the case of `c1ccc2c(c1)C(=NC1CCCCC1)NC2=NC1CCCCC1`, the inhibition is 48% (active).

Turning to `Cn1nc(-c2ccc(Cl)cc2)c2cc(C(=O)NCc3ccco3)sc21`, the inhibition is 70.5% (active). The value for `O=C(NC(=S)Nc1ccccc1C(=O)O)c1ccc(-c2ccc(Br)cc2)o1` was 56% (active); that for `O=C(Nc1nnc(S(=O)(=O)N2CCCCCC2)s1)c1cccc(Br)c1` was 57% (active). In the case of `CC1CCC2(CC1)NC(=O)N(CC(=O)c1cccn1C)C2=O` (stereo not drawn), the inhibition was 31% (active).

As for `Cc1cc2nc3c(=O)n(Cc4ccccc4)c(=O)[nH]c3nc2cc1N`, the inhibition is 93% (active).

Take `Cc1ccc(S(=O)(=O)Nc2ccc3ncccc3c2)cc1`: the inhibition was 76.5% (active). As for `CCC(=C/c1sc2ccc3ccccc3c2[n+]1C)/C=C1\Sc2ccc3ccccc3c2N1C`, the figure is 57.5% (active); as for `CC(C(=O)NCC1CCCCC1)N(C)Cc1cccc(Cl)c1` (stereo not drawn), 62% (active); as for `O=C1CCCN1CCCNC(=S)Nc1ccc(F)c(Cl)c1`, 51% (active). As for `FC(F)Oc1ccc(NC(=S)NCc2ccco2)cc1Cl`, the figure is 56.5% (active); as for `COc1ccc(S(=O)(=O)/N=C2\C=C(NS(=O)(=O)c3ccccc3)C(=O)c3ccccc32)cc1`, 31.5% (active). As for `Cc1nnc(SC(C(=O)Nc2cc(Cl)cc(Cl)c2)c2ccccc2)[nH]c1=O` (stereo not drawn), the figure is 43% (active); as for `Fc1cc(Br)ccc1NC(=S)Nc1cccnc1`, 33% (active).

For `CCNC(=O)c1ccc(OCC(=O)Nc2ccc(F)cc2)c(OC)c1`, the inhibition was 0% [the number is a placeholder, only the call stands]. As for `CCOC(=O)c1c(NC(=O)C(C)Sc2c[nH]c3ccccc23)sc2c1CCC2` (stereo not drawn), the figure is 124% (active); as for `Cc1cccc(-n2cc(CN3CCN(C(=O)c4ncn[nH]4)CC3)c(-c3cccc(F)c3)n2)c1`, 45.5% (active).

For `O=C(NCCc1ccccc1)c1ccc2c(c1)N(Cc1ccccc1)CCS2`, the inhibition is 71.5% (active). Consider `COC(=O)c1cc(NC(=O)c2cc(C(C)(C)C)nn2Cc2cccc(C)c2)ccc1N1CCOCC1`, for which the inhibition is 77% (active). The value for `Cc1oc2c(F)c(F)c(F)c(F)c2c1S(=O)(=O)Nc1cccc(C(F)(F)F)c1` was 0% [the number is a placeholder, only the call stands]. The value for `CCc1cc(C(c2ccccc2OC)N2CCOCC2)c(NC(=O)c2ccccc2)s1` (stereo not drawn) was 102% (active). As for `Cc1cccc(CSc2ccc(-c3cccs3)nn2)c1`, the inhibition was 78% (active). As for `CCCC(=O)N1CCN(c2nnc(-c3ccc(C)cc3)c3ccccc23)CC1`, the figure is 0% [the number is a placeholder, only the call stands]; as for `COc1ccc(Nc2ncnc3sc(-c4ccccc4)cc23)c(OC)c1`, 82.5% (active). As for `COC(=O)c1ccc(NC(=O)Nc2ccc(C)cc2)cc1`, the figure is 62.5% (active).

Regarding `CN(c1cccc(NC(=O)Nc2ccc(Cl)cc2)c1)S(C)(=O)=O`, the inhibition is 59.5% (active). The value for `CC(C)OC(=O)C(C#N)c1nc2ccccc2nc1N1CCN(Cc2ccccc2)CC1` (stereo not drawn) was 148% (active). Turning to `Cc1ccc(-c2noc(CC(c3ccccc3)c3ccccc3)n2)cc1`, the inhibition is 65.5% (active). The value for `S=C(Nc1cccc(Cl)c1)Nc1ccc2c(c1)OCCO2` was 81% (active).

Regarding `Cc1ccccc1OCC(=O)Nc1ccc(N2CCN(C(=O)C(C)C)CC2)c(Cl)c1`, the inhibition is 57.5% (active). The value for `O=C1CCc2cc(S(=O)(=O)N3CCC(C(=O)NCc4ccccc4Cl)CC3)ccc2N1` was 0% [the number is a placeholder, only the call stands]; that for `O=C(NCC(F)(F)F)Nc1nnc(C(F)(F)F)s1` was 26% (active); that for `Cc1ccc(N2CCN(S(=O)(=O)c3ccc(F)cc3)CC2)c(C)c1` was 79% (active). In the case of `Cc1ccccc1C(=O)OC1OC(=O)C(Cl)=C1Nc1ccccc1` (stereo not drawn), the inhibition is 79% (active). Consider `CS(=O)(=O)N(CC(=O)Nc1ccc(Cl)c(Cl)c1)C1CCCCC1`, for which the inhibition was 56.5% (active). On to `CCOc1ccc(CN2CCN(Cc3c[nH]c4ccccc34)CC2)cc1`, for which the inhibition was 0% [the number is a placeholder, only the call stands]. The value for `COc1ccc(-c2cc(C(F)(F)F)nc(S(C)(=O)=O)n2)cc1OC` was 27% (active).

Source of the values: PubChem BioAssay.
